Calls of active or inactive are those of the source. The calls are words filed in the database; no cut-off is given here.
How the values were obtained:
[1] = tested on: Mus musculus; experiment: Anti-schizophrenic activity in ip dosed C57BL/6J mouse assessed as protection against MK-801-induced auditory gating deficit by measuring reduction in prepulse inhibition impairment at 8 to 16 dB prepulse intensity; assay type: functional, organism-based
[2] = molecular target: T1, 5-hydroxytryptamine receptor 3A (Homo sapiens) (UniProt P46098); experiment: Positive allosteric modulation of human 5-HT3A receptor expressed in Xenopus laevis oocytes assessed as increase in 5-HT-induced channel current at 10 uM at -90 mV holding potential by two-electrode voltage clamp method; assay type: cell-based
T1 sequence (whole entry): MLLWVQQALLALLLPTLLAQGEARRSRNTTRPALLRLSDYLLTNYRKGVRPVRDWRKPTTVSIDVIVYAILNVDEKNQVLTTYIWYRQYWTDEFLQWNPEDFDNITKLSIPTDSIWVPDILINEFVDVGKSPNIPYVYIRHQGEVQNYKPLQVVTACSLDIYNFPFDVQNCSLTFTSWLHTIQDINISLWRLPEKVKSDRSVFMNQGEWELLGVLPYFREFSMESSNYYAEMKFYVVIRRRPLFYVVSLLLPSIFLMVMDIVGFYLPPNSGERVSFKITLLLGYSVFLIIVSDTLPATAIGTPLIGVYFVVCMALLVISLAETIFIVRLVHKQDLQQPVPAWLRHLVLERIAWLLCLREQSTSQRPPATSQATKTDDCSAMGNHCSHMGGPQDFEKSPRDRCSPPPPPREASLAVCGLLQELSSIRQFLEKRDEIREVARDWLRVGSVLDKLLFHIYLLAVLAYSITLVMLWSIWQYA

[3] = molecular target: Glutamate NMDA receptor; Grin1/Grin2b (Rattus norvegicus) (UniProt P35439+Q00960); experiment: Positive allosteric modulation of rat GluN1/GluN2B receptor expressed in Xenopus laevis oocytes assessed as increase in glycine/glutamate-induced channel current 10 uM by two-electrode voltage clamp method; assay type: cell-based
[4] = Oral bioavailability in rat at 60 mg/kg by LC-MS/MS analysis; assay type: ADME, organism-based; details: in vivo
In short: (§1)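 Rat plasma stored at -20 °C, spiked with internal standard, protein-precipitated with methanol, centrifuged and filtered before LC-MS/MS. C18 column at 40 °C, acetonitrile/0.1% formic acid (80:20) isocratic at 0.5 mL/min. Positive ESI with MRM m/z 400.0->129.9. Parameters taken per rat by non-compartmental analysis, n = 3.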

[5] = Apparent volume of distribution in rat at 3 mg/kg, iv by LC-MS/MS analysis; assay type: ADME, organism-based; details: in vivo; in short: as §1
[6] = Apparent clearance in rat at 60 mg/kg, po by LC-MS/MS analysis; assay type: ADME, organism-based; details: in vivo; in short: as §1
[7] = molecular target: T2, Neuronal acetylcholine receptor subunit alpha-7 (Homo sapiens, UniProt P36544); experiment: (§2) Positive allosteric modulation of human alpha7 nAChR expressed in Xenopus laevis oocytes assessed as increase in acetylcholine-induced channel current at 10 uM at -90 mV holding potential preincubated for 2 mins followed by co-application with acetylcholine for 10 secs by two-electrode voltage clamp method relative to control; assay type: cell-based
[8] = Apparent volume of distribution during terminal phase in rat at 60 mg/kg, po by LC-MS/MS analysis; assay type: ADME, organism-based; details: in vivo; in short: as §1
[9] = Half life in rat at 60 mg/kg, po by LC-MS/MS analysis; assay type: ADME, organism-based; details: in vivo; in short: as §1
[10] = MRT in rat at 3 mg/kg, iv by LC-MS/MS analysis; assay type: ADME, organism-based; details: in vivo; in short: as §1
[11] = Drug uptake in C57BL/6J mouse brain at 1 mg/kg, ip after 2 hrs by LC-MS/MS analysis; assay type: ADME, organism-based; details: read-out: Drug uptake
In short: (§3)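 C57BL/6J mice given 1 mg/kg i.p. from a 0.4 mg/mL solution in 10% DMSO/50% PEG400/40% SBECD. Plasma and brain taken at 0.5, 2 and 8 h. Samples mixed with internal standard in methanol/acetonitrile (1:1), centrifuged and diluted 10x in methanol:water with 0.1% FA, then measured by HPLC-MS-MS. n = 3; ratio is brain over plasma concentration.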

[12] = AUCinfinity in rat at 3 mg/kg, iv by LC-MS/MS analysis; assay type: ADME, organism-based; parameters: dose 3 mg/kg, route intravenous, time infinity; details: in vivo; in short: as §1
[13] = Plasma concentration in C57BL/6J mouse at 1 mg/kg, ip after 0.5 hrs by LC-MS/MS analysis; assay type: ADME, organism-based; in short: as §3
[14] = Half life in rat at 3 mg/kg, iv by LC-MS/MS analysis; assay type: ADME, organism-based; details: in vivo; in short: as §1
[15] = molecular target: Neuronal acetylcholine receptor; alpha4/beta2 (Rattus norvegicus) (UniProt P09483+P12390); experiment: Positive allosteric modulation of rat alpha4beta2 nAChR expressed in Xenopus laevis oocytes assessed as increase in acetylcholine-induced channel current at 10 uM at -90 mV holding potential by two-electrode voltage clamp method; assay type: cell-based
In short: (§4)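 Rat α3β4 or α4β2 subunit cRNAs (~2 ng total, 1:1) injected into oocytes, which were kept at 16 °C in ND96. Two-electrode voltage clamp at -90 mV, 24-72 h post-injection, in Ringer's containing atropine at room temperature.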

[16] = tested on: Mus musculus; experiment: (§5) Anti-schizophrenic activity in C57BL/6J mouse assessed as protection against MK-801-induced auditory gating deficit by measuring prepulse inhibition impairment at 1 mg/kg, ip at 8 to 16 dB prepulse intensity (reference value: 11%); assay type: functional; parameters: scale not given: the % may be the effect or the level left
[17] = Cmax in rat at 3 mg/kg, iv by LC-MS/MS analysis; assay type: ADME, organism-based; parameters: dose 3 mg/kg, route intravenous; details: in vivo; in short: as §1
[18] = Drug uptake in C57BL/6J mouse brain at 1 mg/kg, ip after 0.5 hrs by LC-MS/MS analysis; assay type: ADME, organism-based; details: read-out: Drug uptake; in short: as §3
[19] = molecular target: Voltage-gated inwardly rectifying potassium channel KCNH2 (Homo sapiens, UniProt Q12809); experiment: Inhibition of human ERG expressed in HEK293 cells up to 30 uM at -80 mV holding potential by whole-cell patch clamp assay; assay type: cell-based
In short: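 HEK293 cells stably expressing hERG, whole-cell clamp at room temperature. Holding -80 mV, step to +20 mV for 2 s, then -40 mV for 1.6 s, repeated every 10 s. Compound perfused at 1-30 µM, with 100 nM cisapride as reference. Peak -40 mV tail currents normalized to control, n = 4.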

[20] = molecular target: Neuronal acetylcholine receptor; alpha3/beta4 (Rattus norvegicus) (UniProt P04757+P12392); experiment: Positive allosteric modulation of rat alpha3beta4 nAChR expressed in Xenopus laevis oocytes assessed as increase in acetylcholine-induced channel current at 10 uM at -90 mV holding potential by two-electrode voltage clamp method; assay type: cell-based; in short: as §4
[21] = tested on: Mus musculus; experiment: Anti-schizophrenic activity in C57BL/6J mouse assessed as protection against MK-801-induced auditory gating deficit by measuring prepulse inhibition impairment at 0.3 mg/kg, ip at 8 to 16 dB prepulse intensity (reference value: 11%); assay type: functional; parameters: scale not given: the % may be the effect or the level left
[22] = MRT in rat at 60 mg/kg, po by LC-MS/MS analysis; assay type: ADME, organism-based; details: in vivo; in short: as §1
[23] = AUCinfinity in rat at 60 mg/kg, po by LC-MS/MS analysis; assay type: ADME, organism-based; parameters: dose 60 mg/kg, time infinity, route oral; details: in vivo; in short: as §1
[24] = molecular target: T2, Neuronal acetylcholine receptor subunit alpha-7; experiment: as §2, with “by” for “by co-application with”, “addition in presence of alpha7 nAChR antagonist MLA” for “for 10 secs”; assay type: cell-based
[25] = tested on: Mus musculus; experiment: as §5, with “intensity pretreated for 30 mins followed by MK-801 treatment and measured after 30 mins” for “intensity”, “8.7%)” for “11%)”; assay type: functional; parameters: scale not given: the % may be the effect or the level left
[26] = AUClast in rat at 3 mg/kg, iv by LC-MS/MS analysis; assay type: ADME, organism-based; parameters: dose 3 mg/kg, time 0 - last, route intravenous; details: in vivo; in short: as §1

T2 sequence (P36544 whole entry): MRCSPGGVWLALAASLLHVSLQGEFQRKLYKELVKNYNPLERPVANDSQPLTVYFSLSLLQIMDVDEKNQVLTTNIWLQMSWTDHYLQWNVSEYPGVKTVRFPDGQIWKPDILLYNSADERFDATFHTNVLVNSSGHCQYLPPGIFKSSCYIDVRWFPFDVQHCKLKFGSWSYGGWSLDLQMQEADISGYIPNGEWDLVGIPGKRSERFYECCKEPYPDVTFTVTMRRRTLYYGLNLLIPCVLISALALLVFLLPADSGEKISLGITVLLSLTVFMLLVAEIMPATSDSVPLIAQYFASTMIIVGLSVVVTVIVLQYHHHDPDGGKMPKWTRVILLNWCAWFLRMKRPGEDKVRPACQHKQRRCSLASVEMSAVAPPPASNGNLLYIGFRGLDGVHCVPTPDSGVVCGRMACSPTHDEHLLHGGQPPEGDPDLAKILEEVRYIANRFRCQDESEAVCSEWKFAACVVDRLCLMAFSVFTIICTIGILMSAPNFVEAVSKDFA
Chain of Voltage-gated inwardly rectifying potassium channel KCNH2 (Q12809 whole entry, the tested form may be a part): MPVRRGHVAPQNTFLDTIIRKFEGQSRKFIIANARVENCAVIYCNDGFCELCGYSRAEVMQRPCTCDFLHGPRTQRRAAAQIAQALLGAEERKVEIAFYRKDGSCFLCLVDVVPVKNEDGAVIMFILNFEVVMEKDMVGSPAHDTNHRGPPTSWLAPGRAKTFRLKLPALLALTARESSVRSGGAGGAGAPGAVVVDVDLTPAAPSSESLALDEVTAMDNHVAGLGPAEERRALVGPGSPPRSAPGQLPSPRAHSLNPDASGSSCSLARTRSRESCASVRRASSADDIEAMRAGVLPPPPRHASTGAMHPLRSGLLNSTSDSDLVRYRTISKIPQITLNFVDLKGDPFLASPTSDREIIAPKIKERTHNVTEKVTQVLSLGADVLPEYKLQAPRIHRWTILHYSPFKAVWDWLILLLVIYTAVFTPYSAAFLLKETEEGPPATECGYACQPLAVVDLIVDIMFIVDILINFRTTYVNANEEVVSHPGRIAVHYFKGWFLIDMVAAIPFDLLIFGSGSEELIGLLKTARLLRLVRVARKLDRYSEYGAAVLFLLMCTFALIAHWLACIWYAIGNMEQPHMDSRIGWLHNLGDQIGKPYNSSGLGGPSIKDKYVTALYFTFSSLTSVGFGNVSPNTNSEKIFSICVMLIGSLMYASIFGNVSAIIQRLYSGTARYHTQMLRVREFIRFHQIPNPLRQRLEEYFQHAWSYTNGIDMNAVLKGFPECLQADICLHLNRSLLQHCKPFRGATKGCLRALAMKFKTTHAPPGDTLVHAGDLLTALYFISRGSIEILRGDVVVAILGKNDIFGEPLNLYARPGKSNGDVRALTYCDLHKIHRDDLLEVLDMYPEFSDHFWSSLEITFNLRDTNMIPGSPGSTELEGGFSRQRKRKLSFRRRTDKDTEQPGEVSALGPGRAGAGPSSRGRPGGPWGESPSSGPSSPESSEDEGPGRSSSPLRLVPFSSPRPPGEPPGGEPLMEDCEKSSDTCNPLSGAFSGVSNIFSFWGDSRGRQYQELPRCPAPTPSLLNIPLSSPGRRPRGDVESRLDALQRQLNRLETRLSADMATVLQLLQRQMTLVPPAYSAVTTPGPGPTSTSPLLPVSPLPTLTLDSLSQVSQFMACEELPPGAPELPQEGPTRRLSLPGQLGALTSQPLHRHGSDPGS

Cc1cccc(Cl)c1-n1cnc2nc(SCc3ccccc3)sc2c1=O
Activity [1]: Dose-dependent effect | Activity [2]: inactive | Activity [3]: inactive | bioavailability [4]: 8% | Vd [5]: 0.069 L/kg | CL/F [6]: 1 mL/min/kg | %max [7]: 1630% | Vd/F [8]: 0.6 L/kg | half-life [9]: 444 min | MRT [10]: 7 h | concentration at 2 h [11]: 26.3 ng/g | AUC(0-inf) [12]: 680 ng·h/mL | concentration at 0.5 h [13]: 34.3 ng/mL | half-life [14]: 648 min | Activity [15]: inactive | Activity [16]: 28% | Cmax [17]: 700 ng/mL | concentration at 0.5 h [18]: 84.7 ng/g | inhibition (INH) [19]: Not Active | Activity [20]: inactive | Activity [21]: 26% | MRT [22]: 9.5 h | AUC(0-inf) [23]: 1100 ng·h/mL | Activity [24]: inactive | Activity [25]: 30% | AUC(0-t) [26]: 600 ng·h/mL

Reference: ChEMBL document CHEMBL4308829, “Design and Synthesis of Novel Positive Allosteric Modulators of α7 Nicotinic Acetylcholine Receptors with the Ability To Rescue Auditory Gating Deficit in Mice” (J Med Chem, 2018)
